Assay outcomes as filed in PubChem BioAssay.
NPY-Y1 antag: antagonists of human neuropeptide Y receptor Y1 | P25929 | HEK293-CNG Y1 cells, membrane potential fluorescence; NPY at EC95, then isoproterenol | inhibition, % at 3.6 µM | 1% of 200,000 active;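 active = inhibition above the campaign mean inhibition of all tested compounds plus 3 SD, cut at about 20% in these data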;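 also: 0% = DMSO wells given NPY plus isoproterenol and 100% = isoproterenol alone without NPY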
Target sequence (P25929 whole entry, looked up): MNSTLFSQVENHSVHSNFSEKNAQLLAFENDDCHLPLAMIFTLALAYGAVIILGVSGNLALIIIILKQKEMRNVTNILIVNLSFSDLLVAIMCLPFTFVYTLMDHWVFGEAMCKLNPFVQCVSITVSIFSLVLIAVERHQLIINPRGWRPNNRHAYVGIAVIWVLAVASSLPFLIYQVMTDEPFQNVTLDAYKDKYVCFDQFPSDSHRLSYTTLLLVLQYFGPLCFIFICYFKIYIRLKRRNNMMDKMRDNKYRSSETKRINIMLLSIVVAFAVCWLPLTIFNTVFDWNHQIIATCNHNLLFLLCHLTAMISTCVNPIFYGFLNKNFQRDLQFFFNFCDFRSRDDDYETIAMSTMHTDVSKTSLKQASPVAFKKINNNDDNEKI
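Assay system: HEK293 cells with Y1 receptor plus CNG channel | Probe or stimulus: NPY (25 nM), isoproterenol (1 µM), Ro 20-1724 (25 µM) | Timing: Compound incubation 1 h at room temperature, readout 45 min post-stimulation | Measured by: Membrane-potential fluorescent dye readout | Benchmarks: High control isoproterenol alone, low control NPY with isoproterenol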
NPY-Y1 PAM-ag: human NPY-Y1 potentiation or agonism, primary screen | AID 1304 | activation, % at 3.6 µM | NPY-Y1 expressing cells, potentiator/agonist activation | 0.37% of 220,000 active; in the data active = activation above about 33%, passing the limit was not always enough;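 also: cells stimulated with NPY at EC10 then isoproterenol at EC100; 0% = low agonist plus stimulus and 100% = saturating agonist plus stimulus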
NPY-Y2 PAM-ag: human NPY-Y2 potentiation or agonism, primary screen; P49146; cells expressing NPY-Y2, potentiator/agonist read-out; activation, % at 3.6 µM; 0.45% of 220,000 active; AID 1359; in the data active = activation above about 27%;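 also: cells stimulated with NPY near EC25 plus isoproterenol at EC100; 0% = vehicle plus submaximal agonist and 100% = vehicle plus saturating agonist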
NPY-Y2 antag: blocks the human neuropeptide Y Y2 receptor; 0.99% of 140,000 active; inhibition, % at 2.7 µM; NPY-Y2 expressing cells, antagonist mode; AID 793; P49146; in the data active = inhibition above about 17%;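 also: 0% = vehicle with agonist challenge and 100% = reference antagonist with challenge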
NPY-Y1 pot conf: human NPY-Y1 potentiation or agonism, confirmation. shares compounds with NPY-Y1 PAM-ag. cell-based NPY-Y1 potentiator/agonist assay. activation, % at 3.6 µM. 20% of 280 active; in the data active = activation above about 45%;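 also: cells challenged with NPY at its EC10 plus isoproterenol stimulus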
NPY-Y2 counter: NPY-Y2 potentiation or agonism as NPY-Y1 counter-screen; 20% of 280 active; shares compounds with NPY-Y1 PAM-ag; AID 1649; HEK293-CNG cells, membrane-potential fluorescence (FLIPR), 1536-well; activation, % at 3.6 µM; in the data active = activation above about 33%
NPY-Y1 agonist: human NPY-Y1 agonism as potentiator counter-screen | shares compounds with NPY-Y1 PAM-ag | HEK293 Y1-CNGC, membrane potential fluorescence, agonist mode | activation, % at 3.6 µM | 50% of 280 active | AID 1697;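 active = percent activation above the mean of DMSO-only control wells plus 3 SD of those wells, cut at about 18% in these data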;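 also: cells challenged with isoproterenol plus Ro 20-1724 with no NPY in test wells; Y1 agonism lowers isoproterenol-driven cAMP and reduces probe fluorescence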
NPY-Y2 agonist: counter-screen for NPY-Y1 potentiators or agonists: agonists of NPY-Y2. 67% of 280 active. shares compounds with NPY-Y1 PAM-ag. AID 1698. activation, % at 3.6 µM. HEK293 Y2-CNGC, membrane potential fluorescence, agonist mode;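 active = activation above the solvent-only control wells' mean plus 3 SD, cut at about 11% in these data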;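 also: 0% = DMSO with isoproterenol and 100% = 40 nM NPY maximal response; agonism lowers cAMP so well fluorescence drops in active wells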
CNGC inh 2: blocks cyclic nucleotide gated channel in NPY-Y1 counter-screen; shares compounds with NPY-Y1 PAM-ag; 42% of 280 active; inhibition, % at 3.6 µM; HEK293-CNG parental, isoproterenol cAMP, membrane potential fluorescence; AID 1704;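 active = inhibition above the mean of stimulated solvent-only control wells plus 3 SD, cut at about 22% in these data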;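 also: 0% = isoproterenol-stimulated DMSO wells and 100% = unstimulated DMSO wells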
* hit, by the source's call. The list is not random: actives were taken first. Their share in the collection is about 1.9%.

Screening COc1ccc(-n2nc3ccc(NS(C)(=O)=O)cc3n2)cc1Cl returned NPY-Y1 antag 3, NPY-Y1 PAM-ag 42*, NPY-Y2 PAM-ag 20, NPY-Y2 antag 0, NPY-Y1 pot conf 43, NPY-Y2 counter 8, NPY-Y1 agonist 46*, NPY-Y2 agonist 16* and CNGC inh 2 17.
CC1(C)C2CCC(C2)C1(C)NC(=O)CNCC1CCCCC1 (stereo not given) was read as NPY-Y1 antag 10, NPY-Y1 PAM-ag 0 and NPY-Y2 PAM-ag -9.
For COc1ccc(N(CCCN2C(=O)c3cccc4cccc(c34)C2=O)C(=O)c2ccncc2)cc1 the results were NPY-Y1 antag 3, NPY-Y1 PAM-ag 42*, NPY-Y2 PAM-ag -4, NPY-Y1 pot conf -2, NPY-Y2 counter -7, NPY-Y1 agonist -11, NPY-Y2 agonist -4 and CNGC inh 2 -4.
For CC(C)Cc1nc(N2CCN(C(=O)C(C)C)CC2)c(C#N)c2c1CCC2 the results were NPY-Y1 antag 7, NPY-Y1 PAM-ag 31*, NPY-Y2 PAM-ag -9, NPY-Y2 antag 10, NPY-Y1 pot conf -22, NPY-Y2 counter -8, NPY-Y1 agonist -26, NPY-Y2 agonist -7 and CNGC inh 2 -9.
`Cc1nc(C)c(-c2csc(Nc3cccnc3)n2)s1` gave NPY-Y1 antag -16, NPY-Y1 PAM-ag 40*, NPY-Y2 PAM-ag 26, NPY-Y2 antag -7, NPY-Y1 pot conf 51*, NPY-Y2 counter 41*, NPY-Y1 agonist 53*, NPY-Y2 agonist 52* and CNGC inh 2 41*.
Screening CC(C)CN(C(=O)CN1CCc2ccccc21)c1c(N)n(CC(C)C)c(=O)[nH]c1=O returned NPY-Y1 antag 9, NPY-Y1 PAM-ag 6 and NPY-Y2 PAM-ag 7.
Screening Cn1c(CSc2nc3ccccc3s2)n[nH]c1=S returned NPY-Y1 antag 12, NPY-Y1 PAM-ag -31, NPY-Y2 PAM-ag -21 and NPY-Y2 antag 7.
Screening CC1OC(Nc2ccc(N=Nc3ccccc3)cc2)C(O)C(O)C1O (stereo not given) returned NPY-Y1 antag -9, NPY-Y1 PAM-ag 38*, NPY-Y2 PAM-ag 16, NPY-Y1 pot conf 33, NPY-Y2 counter 24, NPY-Y1 agonist 27*, NPY-Y2 agonist 37* and CNGC inh 2 16.
For COc1ccccc1NC(=O)Cc1noc(CSc2cccc[n+]2[O-])n1 the results were NPY-Y1 antag 4, NPY-Y1 PAM-ag 11, NPY-Y2 PAM-ag -5 and NPY-Y2 antag -1.
For C=CCOc1c(Br)cc(/C=N/n2c(CC)n[nH]c2=S)cc1Br the results were NPY-Y1 antag 3, NPY-Y1 PAM-ag 9, NPY-Y2 PAM-ag 7 and NPY-Y2 antag 9.
Screening COc1cccc(C(=O)NC(=O)Nc2cc(C)[nH]n2)c1 returned NPY-Y1 PAM-ag 76*, NPY-Y2 PAM-ag -11, NPY-Y1 pot conf -6, NPY-Y2 counter -5, NPY-Y1 agonist -4, NPY-Y2 agonist 4 and CNGC inh 2 -2.
`Oc1ccc(N=Nc2n[nH]c(-c3ccc(Cl)cc3)n2)cc1` gave NPY-Y1 antag -6, NPY-Y1 PAM-ag 28, NPY-Y2 PAM-ag 15 and NPY-Y2 antag -1.
`Clc1ccc(-[n+]2c(-c3cccc(Br)c3)[nH]c3nc4ccccc4nc32)cc1` gave NPY-Y1 PAM-ag 51*, NPY-Y2 PAM-ag 7, NPY-Y1 pot conf 50*, NPY-Y2 counter 47*, NPY-Y1 agonist 5, NPY-Y2 agonist 36* and CNGC inh 2 6.
